Source: ChEMBL document CHEMBL3232761, “Novel metronidazole-chalcone conjugates with potential to counter drug resistance in Trichomonas vaginalis” (Eur J Med Chem, 2014)
Values after ≈ are worked out from the molar mass of the structure shown.

What was measured:
Trichomonas vaginalis [1] = experiment: Antitrichomonal activity against metronidazole-susceptible Trichomonas vaginalis clinical isolate by trypan blue staining-based cell counting; type: functional
Summary of the method: (§1)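 Log-phase trophozoites (grown 1 day in TYM medium with 10% heat-inactivated FBS, pH 6.8, under partial anaerobiosis at 37°C) seeded at 5 X 10³/well. Compounds dissolved in DMSO and serially diluted in TYM from 100 to 0.78 μg/ml; vehicle wells had 0.05% DMSO. Plates incubated anaerobically at 37°C, with viability followed by trypan blue counting. MIC taken at 24 h as the lowest concentration leaving all trophozoites nonviable.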

Trichomonas vaginalis [2] = experiment: Ratio of MIC for metronidazole-resistant Trichomonas vaginalis ATCC 50143 to metronidazole-susceptible Trichomonas vaginalis clinical isolate; type: functional
Summary of the method: (§2)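 Both T. vaginalis strains were grown in TYM medium (pH 6.8) with 10% heat-inactivated FBS, 2% vitamin mixture, penicillin and streptomycin, under partial anaerobiosis at 37°C. Log-phase trophozoites (5 X 10³/well) taken 1 day after subculture were exposed to twofold dilutions from 100 down to 0.78 μg/ml (from DMSO stocks), with 0.05% DMSO vehicle controls, anaerobically at 37°C. Viability was scored daily by trypan blue counting. MIC was the lowest concentration leaving all trophozoites nonviable at 24 h.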

Trichomonas vaginalis [3] = experiment: Antitrichomonal activity against metronidazole-resistant Trichomonas vaginalis ATCC 50143 by trypan blue staining-based cell counting; type: functional; summary of the method: as §1
HeLa = experiment: Cytotoxicity against human HeLa cells after 24 hrs by MTT assay; type: cell-based
Summary of the method: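 HeLa cells were kept in DMEM with 10% FBS at 37°C under 5% CO₂, then seeded at 5 X 10⁴/well and grown 24 h. Medium was replaced with compound dilutions starting at 1.0 mg/ml, with 0.05% DMSO in control wells, and cells were exposed for 24 h. MTT was then added, formazan was dissolved in DMSO, and OD was read at 540 nm.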

Trichomonas vaginalis [4] = experiment: Ratio of metronidazole MIC to compound MIC for metronidazole-resistant Trichomonas vaginalis ATCC 50143 by trypan blue staining-based cell counting; type: functional; summary of the method: as §2

| SMILES | MIC (Trichomonas vaginalis [1]) [µg/mL] | MIC (Trichomonas vaginalis [3]) [µg/mL] | Ratio (Trichomonas vaginalis [2]) | IC50 (HeLa) [µg/mL] | Ratio (Trichomonas vaginalis [4]) |
| --- | --- | --- | --- | --- | --- |
| Cc1ncc([N+](=O)[O-])n1CCOc1ccc(C(=O)/C=C/c2ccc(F)cc2)cc1 | 1.56 (≈ 3.95 µM) | 6.25 (≈ 15.8 µM) | 2 |  |  |
| Cc1ncc([N+](=O)[O-])n1CCOc1ccc(C(=O)/C=C/c2ccccc2)cc1 | 1.56 (≈ 4.13 µM) | 50 (≈ 132 µM) | 4 |  |  |
| Cc1ncc([N+](=O)[O-])n1CCOc1ccc(C(=O)/C=C/c2ccccc2Cl)cc1 | 3.12 (≈ 7.59 µM) | 12.5 (≈ 30.4 µM) |  |  |  |
| Cc1ncc([N+](=O)[O-])n1CCOc1ccc(C(=O)/C=C/c2cc(F)cc(F)c2)cc1 | 1.56 (≈ 3.77 µM) | 3.12 (≈ 7.56 µM) | 2 | > 1000 | 4 |
| Cc1ncc([N+](=O)[O-])n1CCOc1ccc(C(=O)/C=C/c2ccc(Cl)cc2)cc1 | 6.25 (≈ 15.2 µM) | 6.25 (≈ 15.2 µM) |  |  |  |
| Cc1ncc([N+](=O)[O-])n1CCOc1ccc(C(=O)/C=C/c2ccc([N+](=O)[O-])cc2)cc1 | 1.56 (≈ 3.69 µM) | 6.25 (≈ 14.8 µM) | 2 |  | 2 |
| Cc1ncc([N+](=O)[O-])n1CCOc1ccc(C(=O)/C=C/c2cccc(Cl)c2)cc1 | 1.56 (≈ 3.79 µM) | 3.12 (≈ 7.59 µM) | 2 | > 1000 | 4 |
| Cc1ncc([N+](=O)[O-])n1CCOc1ccc(C(=O)/C=C/c2ccccc2C(F)(F)F)cc1 | 6.25 (≈ 14 µM) | 25 (≈ 56.1 µM) |  |  |  |
| Cc1ncc([N+](=O)[O-])n1CCOc1ccc(C(=O)/C=C/c2ccc(F)c(F)c2)cc1 | 1.56 (≈ 3.77 µM) | 6.25 (≈ 15.1 µM) | 2 |  |  |
| COc1ccc(/C=C/C(=O)c2ccc(OCCn3c([N+](=O)[O-])cnc3C)cc2)cc1OC | 1.56 (≈ 3.57 µM) | 12.5 (≈ 28.6 µM) | 8 |  |  |
| Cc1ncc([N+](=O)[O-])n1CCOc1ccc(C(=O)/C=C/c2cccc(Br)c2)cc1 | 3.12 (≈ 6.85 µM) | 3.12 (≈ 6.85 µM) |  |  | 4 |
| Cc1ncc([N+](=O)[O-])n1CCOc1ccc(C(=O)/C=C/c2ccccc2Br)cc1 | 3.12 (≈ 6.85 µM) | 6.25 (≈ 13.7 µM) |  |  |  |
| Cc1ncc([N+](=O)[O-])n1CCOc1ccc(C(=O)/C=C/c2cccc3ccccc23)cc1 | 6.25 (≈ 14.6 µM) | 25 (≈ 58.5 µM) |  |  |  |
| COc1ccc(/C=C/C(=O)c2ccc(OCCn3c([N+](=O)[O-])cnc3C)cc2)cc1 | 3.12 (≈ 7.67 µM) | 25 (≈ 61.4 µM) |  |  |  |
| Cc1ncc([N+](=O)[O-])n1CCOc1ccc(C(=O)/C=C/c2cc(F)ccc2F)cc1 | 1.56 (≈ 3.77 µM) | 6.25 (≈ 15.1 µM) | 2 |  |  |
| Cc1ncc([N+](=O)[O-])n1CCO [METRONIDAZOLE] | 1.56 (≈ 9.11 µM) | 12.5 (≈ 73 µM) | 8 | > 1000 |  |

Second part, led by results:

| MIC (Trichomonas vaginalis [1]) [µg/mL] | MIC (Trichomonas vaginalis [3]) [µg/mL] | SMILES | Ratio (Trichomonas vaginalis [2]) | IC50 (HeLa) [µg/mL] | Ratio (Trichomonas vaginalis [4]) |
| --- | --- | --- | --- | --- | --- |
| 12.5 (≈ 28.6 µM) | 12.5 (≈ 28.6 µM) | COc1ccc(OC)c(/C=C/C(=O)c2ccc(OCCn3c([N+](=O)[O-])cnc3C)cc2)c1 |  |  |  |
| 6.25 (≈ 14 µM) | 12.5 (≈ 28 µM) | Cc1ncc([N+](=O)[O-])n1CCOc1ccc(C(=O)/C=C/c2ccc(Cl)cc2Cl)cc1 |  |  |  |
| 6.25 (≈ 14 µM) | 25 (≈ 56 µM) | Cc1ncc([N+](=O)[O-])n1CCOc1ccc(C(=O)/C=C/c2c(Cl)cccc2Cl)cc1 |  |  |  |
| 6.25 (≈ 13.7 µM) | 6.25 (≈ 13.7 µM) | Cc1ncc([N+](=O)[O-])n1CCOc1ccc(C(=O)/C=C/c2ccc(Br)cc2)cc1 |  |  |  |
| 25 (≈ 63.2 µM) | 100 (≈ 253 µM) | Cc1ncc([N+](=O)[O-])n1CCOc1ccc(C(=O)/C=C/c2cccc(F)c2)cc1 |  |  |  |
| 6.25 (≈ 15.4 µM) | 12.5 (≈ 30.8 µM) | Cc1ccc(/C=C/C(=O)c2ccc(OCCn3c([N+](=O)[O-])cnc3C)cc2)cc1C |  |  |  |
| 3.12 (≈ 7.02 µM) | 25 (≈ 56.1 µM) | Cc1ncc([N+](=O)[O-])n1CCOc1ccc(C(=O)/C=C/c2ccc(C(F)(F)F)cc2)cc1 |  |  |  |
